These results are taken from ChEMBL document CHEMBL1124344, “5-Piperazinylalkyl-2(3H)-oxazolones with neuroleptic activity” (J Med Chem, 1989).

The subject of series [1] is Mus musculus. Description: Inhibition of amphetamine-induced hypermobility in mice following p.o. administration. Format: functional. To be noted: po. The gist of the method: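 Compounds were given orally to male mice (gum arabic suspension, 10 mL/kg, fasted) in groups of five. Amphetamine 4 mg/kg ip followed 30 min later. After another 10 min, motility was recorded for 15 min with a photocell actophotometer. ED50, by probit analysis, is the dose giving 50% reduction against controls.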

Series [2] in a line: Lethal dose in mice (LD50) following i.p. dosing. In kind it is toxicity, organism-based. Particulars: mouse, in vivo, ip. The gist of the method:
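Acute toxicity tested in mice by the intraperitoneal route. LD50 is the dose killing 50% of treated mice, computed by Finney probit analysis; values are approximate.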

For series [3], the system named is Rattus norvegicus. The series can be described thus: Activity to evoke catalepsy in rats, by administering perorally at a dose of 100 mg/kg. Particulars: route oral, read-out: Inhibition. In kind it is functional. The gist of the method:
(§1)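 Rats fasted overnight and given oral doses in arabic gum suspension (10 mL/kg), 1 h before screening or 1 and 5 h before profile testing. Forelegs placed on a horizontal bar 7 cm high, three times at 5-min intervals. Immobility of at least 15 s counts as catalepsy. ED50 is the dose giving catalepsy in 50% of rats, by probit analysis. Parenthetical entries give the maximal dose and percent activity.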

Series [4] deals with Mus musculus. Description: Inhibition of spontaneous motor activity in mice, by administering perorally. Particulars: po. In kind it is functional. The gist of the method:
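Mice in groups of five were dosed orally with gum arabic suspensions at 10 mL/kg after an overnight fast, with a vehicle control group. Locomotion was counted for 10 min in a photocell activity cage, in at least two groups per dose. ED50, by probit analysis, is the dose giving 50% inhibition against controls.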

In series [5] the test system is Rattus norvegicus. The series can be described thus: Activity to evoke catalepsy in rats, by administering perorally. In kind it is functional. To be noted: po. The gist of the method: as §1
The subject of series [6] is Rattus norvegicus. The series can be described thus: Antagonistic activity against apomorphine-induced stereotypy in rats, by administering perorally. Particulars: po. In kind it is functional. The gist of the method:
(§2)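 Male rats fasted overnight and given oral doses in arabic gum suspension (10 mL/kg) 1 h, or 1 and 5 h, before challenge. Apomorphine 3 mg/kg iv, with stereotypy observed 20 min later. ED50 is the dose inhibiting stereotypy in 50% of rats, per Janssen's method. Parenthetical entries give the maximal dose and percent activity.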

Series [7] has as its system Rattus norvegicus. Description: Antagonistic activity against apomorphine-induced stereotypy in rats, by administering perorally at a dose of 40 mg/kg. In kind it is functional. To be noted: route oral. The gist of the method: as §2
The test system of series [8] is Mus musculus. The series can be described thus: Antagonistic activity against amphetamine-induced Hypermobility in mice, by administering perorally at a dose of 10 mg/kg. Format: functional. Particulars: route oral. The gist of the method: (§3)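 Male mice in groups of five, fasted overnight, given oral drug in arabic gum suspension (10 mL/kg) 1 or 5 h ahead. Amphetamine 4 mg/kg ip given 30 min after drug. Ten minutes later locomotion is recorded for 15 min in a photocell actophotometer. ED50 is 50% reduction versus control hypermotility, by probit analysis. Parenthetical entries give the maximal dose and percent activity.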

The subject of series [9] is Rattus norvegicus. Description: Activity to evoke catalepsy in rats, by administering perorally at a dose of 40 mg/kg. Format: functional. To be noted: route oral. The gist of the method: as §1
Series [10] concerns Rattus norvegicus. The series can be described thus: Antagonistic activity against apomorphine-induced stereotypy in rats, by administering perorally at a dose of 100 mg/kg. Format: functional. Particulars: route oral. The gist of the method: as §2
For series [11], the system named is Mus musculus. Description: Antagonistic activity against amphetamine-induced Hypermobility in mice, by administering perorally at a dose of 100 mg/kg. In kind it is functional. To be noted: route oral. The gist of the method:
as §3

Series [12] has as its system Mus musculus. The series can be described thus: Inhibition of spontaneous motor activity in mice, by administering perorally at a dose of 100 mg/kg. To be noted: route oral. Format: functional. The gist of the method:
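Mice fasted overnight, then dosed orally with compound (weighed as base) suspended in arabic gum, 10 mL/kg, with vehicle controls; 1 h pretreatment for screening tests, 1 or 5 h for others. Groups of five; locomotor activity counted 10 min in photocell activity cage, at least two groups per dose. ED50 = dose giving 50% inhibition versus controls, by probit analysis.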

The subject of series [13] is Rattus norvegicus. The series can be described thus: Antagonistic activity against apomorphine-induced stereotypy in rats, by administering perorally at a dose of 20 mg/kg. Format: functional. Particulars: route oral. The gist of the method:
as §2

Series [14] has as its system Mus musculus. Description: Antagonistic activity against amphetamine-induced Hypermobility in mice, by administering perorally at a dose of 20 mg/kg. Format: functional. To be noted: route oral. The gist of the method: as §3
Series [15] concerns Rattus norvegicus. The series can be described thus: Activity to evoke catalepsy in rats, by administering perorally at a dose of 20 mg/kg. Format: functional. To be noted: route oral, read-out: Inhibition. The gist of the method: as §1
Series [16] deals with Rattus norvegicus. Description: Antagonistic activity against apomorphine-induced stereotypy in rats, by administering perorally at a dose of 50 mg/kg. To be noted: route oral. Format: functional. The gist of the method: as §2
For series [17], the system named is Rattus norvegicus. Description: Activity to evoke catalepsy in rats, by administering perorally at a dose of 50 mg/kg. In kind it is functional. Particulars: route oral. The gist of the method:
as §1

Series [18] concerns Rattus norvegicus. The series can be described thus: Antagonistic activity against apomorphine-induced stereotypy in rats, by administering perorally at a dose of 150 mg/kg. In kind it is functional. To be noted: route oral. The gist of the method: as §2
Series [19] concerns Rattus norvegicus. Description: Activity to evoke catalepsy in rats, by administering perorally at a dose of 150 mg/kg. In kind it is functional. Particulars: route oral. The gist of the method:
as §1

Bounds are passed on as bounds.

With `CNC(=O)n1c(-c2ccc(F)cc2)c(CCN2CCN(c3ccccc3)CC2)oc1=O`, the ED50 – broadly, the dose that gives a 50% effect, or the effect in half of the subjects – in the series on Mus musculus [1] is 9.9 mg/kg; in the series with Mus musculus [4] it was 16.5 mg/kg. For the same molecule, the 50% lethal dose (LD50) (usually the dose at which mortality reaches 50%) in [2] turned out to be 750 mg/kg. Further, the percent of rats showing catalepsy at 100 mg/kg in the series with Rattus norvegicus [3] stood at 0%.
Consider `Oc1nc(-c2ccccc2)c(CCN2CCN(c3ccccc3)CC2)o1`, for which the ED50 with Mus musculus [1] stood at 51 mg/kg; with Rattus norvegicus [5] it was 63 mg/kg; in the series on Rattus norvegicus [6] it was 200 mg/kg; in the series on Mus musculus [4], 60 mg/kg. In addition, the LD50 in series [2] is more than 1000 mg/kg.
As for `Oc1nc(-c2ccc(F)cc2)c(CCCN2CCN(c3ccccc3)CC2)o1`, the inhibition in vivo at 40 mg/kg in the series on Rattus norvegicus [7] and with Rattus norvegicus [9] was 0% each time. Testing at 10 mg/kg with Mus musculus [8] gave an inhibition in vivo of 69%. This molecule also showed an LD50 in series [2] of 170 mg/kg. In addition, the ED50 in the series on Mus musculus [4] is 8 mg/kg.
For the molecule `Oc1nc(-c2ccc(F)cc2)c(CCN2CCN(c3cc(Br)cc(Br)c3)CC2)o1`, the 50% effective dose (ED50) amounted to 5.4 mg/kg with Mus musculus [1] and 15 mg/kg in the series on Mus musculus [4]. The molecule further displayed an LD50 in series [2] of 1000 mg/kg. For the same molecule, testing at 100 mg/kg in the series on Rattus norvegicus [10] gave an inhibition in vivo of 0%. The percent of rats showing catalepsy at 100 mg/kg in the series on Rattus norvegicus [3] turned out to be 0%.
For the molecule `Oc1nc(-c2ccc(F)cc2)c(CCN2CCN(c3cc(Cl)c(Cl)c(Cl)c3)CC2)o1`, the inhibition in vivo at 100 mg/kg in the series on Mus musculus [11], in the series on Rattus norvegicus [10] and with Mus musculus [12] was 0% each time. For the same molecule, the 50% lethal dose (LD50) in [2] was more than 1000 mg/kg. The percent of rats showing catalepsy at 100 mg/kg in the series with Rattus norvegicus [3] came out at 0%.
For `Oc1nc(-c2ccc(F)cc2)c(CCN2CCN(c3cccc(Cl)c3Cl)CC2)o1`, the values for the inhibition in vivo at 20 mg/kg in the series on Rattus norvegicus [13] and in the series with Mus musculus [14] were 0% and 69%, respectively. The molecule further returned a 50% lethal dose (LD50) in series [2] of 90 mg/kg. In the series on Mus musculus [4], it took a dose of 12.5 mg/kg to reach the 50% effect level (ED50). The percent of rats showing catalepsy at 20 mg/kg with Rattus norvegicus [15] worked out at 0%.
For the molecule `COc1cccc(N2CCN(CCc3oc(O)nc3-c3ccc(F)cc3)CC2)c1`, the values for the median effective dose (ED50) in the series with Mus musculus [1] and with Mus musculus [4] were 7.6 mg/kg and 10.8 mg/kg, respectively. Besides, the inhibition in vivo (usually the percentage by which the read-out fell short of the control) at 50 mg/kg in the series with Rattus norvegicus [16] was 0%; in the series with Rattus norvegicus [17] it was 30%. In [2], this molecule displayed a median lethal dose (LD50) of 500 mg/kg.
As for `Cc1ccc(-c2nc(O)oc2CCN2CCN(c3ccccc3)CC2)cc1`, the figures for the median effective dose (ED50) in the series with Mus musculus [1] and with Mus musculus [4] were 2 mg/kg and 6.4 mg/kg, respectively. Further, the LD50 in series [2] was 400 mg/kg. The same molecule displayed an inhibition in vivo at 100 mg/kg with Rattus norvegicus [10] of 0%. Moreover, the percent of rats showing catalepsy at 100 mg/kg in the series with Rattus norvegicus [3] was 0%.
For `Oc1nc(-c2ccc(Cl)cc2)c(CCN2CCN(c3ccccn3)CC2)o1`, the median effective dose (ED50) in the series with Mus musculus [1] is 14.3 mg/kg; with Rattus norvegicus [5] it was 47 mg/kg; in the series on Mus musculus [4], 14.1 mg/kg. Also, the inhibition in vivo at 50 mg/kg in the series on Rattus norvegicus [16] turned out to be 0%. The molecule also showed an LD50 in series [2] of 375 mg/kg.
For `Oc1nc(-c2ccc(F)cc2)c(CCN2CCN(c3cccc(Cl)c3)CC2)o1`, the ED50 was found to be 54.1 mg/kg in the series on Mus musculus [1], 80 mg/kg in the series with Rattus norvegicus [6] and 58.5 mg/kg with Mus musculus [4]. This molecule also displayed an LD50 in [2] of more than 1000 mg/kg. In addition, the percent of rats showing catalepsy at 100 mg/kg in the series with Rattus norvegicus [3] came out at 0%.
As for `O=C(c1ccccc1)n1c(-c2ccc(F)cc2)c(CCN2CCN(c3ccccc3)CC2)oc1=O`, the ED50 in the series with Mus musculus [1] stood at 9.3 mg/kg; in the series on Mus musculus [4], 4 mg/kg. Besides, the inhibition in vivo at 150 mg/kg came out at 40% with Rattus norvegicus [18] and 0% with Rattus norvegicus [19]. This molecule also came in with a median lethal dose (LD50) in series [2] of 750 mg/kg.
In the case of `CC(=O)n1c(-c2ccc(F)cc2)c(CCN2CCN(c3ccccc3)CC2)oc1=O`, the ED50 with Mus musculus [1] was determined as 4.7 mg/kg; in the series with Rattus norvegicus [5] it was 30.5 mg/kg; with Rattus norvegicus [6], 44 mg/kg; in the series with Mus musculus [4] it was 2.7 mg/kg. In addition, the median lethal dose (LD50) in [2] was 350 mg/kg.
As to `Cc1cccc(N2CCN(CCc3oc(O)nc3-c3ccc(F)cc3)CC2)c1`, the ED50 in the series on Mus musculus [1] came out at 7.3 mg/kg; in the series on Mus musculus [4] it was 13.4 mg/kg. Moreover, the inhibition in vivo at 50 mg/kg in the series with Rattus norvegicus [16] and in the series with Rattus norvegicus [17] was 0% throughout. Besides, the LD50 in series [2] was more than 1000 mg/kg.
